From ChEMBL document CHEMBL4270638, “Sulfonyl-containing phenyl-pyrrolyl pentane analogues: Novel non-secosteroidal vitamin D receptor modulators with favorable physicochemical properties, pharmacokinetic properties and anti-tumor activity” (Eur J Med Chem, 2018)
In brackets after ≈: the same amount, converted by molar mass. Activity calls are given as the source filed them. The rule behind the calls is not given here.

How the values were obtained:
BXPC-3 = assay: Antiproliferative activity against human BxPC3 cells after 24 hrs by MTT assay; assay type: functional, cell-based; conditions: BXPC-3, 24 h
MCF7 [1] = assay: Antiproliferative activity against human MCF7 cells after 24 hrs by MTT assay; assay type: functional, cell-based; conditions: MCF7, 24 h
PC-3 = assay: Antiproliferative activity against human PC3 cells after 24 hrs by MTT assay; assay type: functional, cell-based; conditions: PC-3, 24 h
Vitamin D3 receptor = target: T1, Vitamin D3 receptor (Homo sapiens, UniProt P11473); assay: Displacement of fluormone VDR red from human full-length VDR after 4 hrs by fluorescence polarization assay
T1 sequence (P11473 whole entry): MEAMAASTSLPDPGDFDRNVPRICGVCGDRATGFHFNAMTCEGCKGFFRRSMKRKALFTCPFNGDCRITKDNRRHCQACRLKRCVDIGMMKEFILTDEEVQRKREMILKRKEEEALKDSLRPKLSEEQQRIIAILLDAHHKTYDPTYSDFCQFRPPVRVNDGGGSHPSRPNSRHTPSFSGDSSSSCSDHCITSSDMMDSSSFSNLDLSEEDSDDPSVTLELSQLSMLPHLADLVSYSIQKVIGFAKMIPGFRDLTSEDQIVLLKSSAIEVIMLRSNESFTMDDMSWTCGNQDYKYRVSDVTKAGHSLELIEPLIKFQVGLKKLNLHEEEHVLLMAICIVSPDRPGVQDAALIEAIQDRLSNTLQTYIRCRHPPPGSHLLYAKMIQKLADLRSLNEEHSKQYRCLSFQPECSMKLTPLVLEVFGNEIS

MCF7 [2] = assay: Cell cycle arrest in human MCF7 cells expressing scrambled siRNA assessed as accumulation at S phase at 1 uM after 24 hrs by propidium iodide staining based flow cytometry (reference value: 29.79%); assay type: functional
MCF7 [3] = assay: Cell cycle arrest in human MCF7 cells expressing VDR siRNA assessed as accumulation at G2/M phase at 1 uM after 24 hrs by propidium iodide staining based flow cytometry (reference value: 17.57%); assay type: functional
MCF7 [4] = assay: Cell cycle arrest in human MCF7 cells expressing VDR siRNA assessed as accumulation at S phase at 1 uM after 24 hrs by propidium iodide staining based flow cytometry (reference value: 32%); assay type: functional
MCF7 [5] = assay: Induction of apoptosis in human MCF7 cells expressing scrambled siRNA assessed as late apoptotic cells at 1 uM after 24 hrs by Annexin-V-FITC/propidium iodide staining based flow cytometry (reference value: 0.98%); assay type: functional
MCF7 [6] = assay: Induction of apoptosis in human MCF7 cells expressing VDR siRNA assessed as late apoptotic cells at 1 uM after 24 hrs by Annexin-V-FITC/propidium iodide staining based flow cytometry (reference value: 1.01%); assay type: functional
MCF7 [7] = assay: Induction of apoptosis in human MCF7 cells expressing VDR siRNA assessed as necrotic cells at 1 uM after 24 hrs by Annexin-V-FITC/propidium iodide staining based flow cytometry (reference value: 0.15%); assay type: functional
MCF7 [8] = assay: Induction of apoptosis in human MCF7 cells assessed as upregulation of p27 expression at 1 uM after 24 hrs by Western blot analysis; assay type: functional, cell-based
In short: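 MCF-7 cells treated at 1 µM for 24 h. Lysates resolved by 10% SDS-PAGE and transferred to PVDF. Probed with rabbit anti-p21, anti-p27 and anti-Bax antibodies, with mouse anti-β-actin as loading control. HRP-conjugated secondary antibodies; bands detected on an infrared scanner.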

[9] = Solubility of the compound in water at pH 7.4 by HPLC method; assay type: physicochemical
In short: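 Aqueous solubility measured at pH 7.4, with samples quantified by HPLC.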

[10] = AUC in Sprague-Dawley rat at 5 mg/kg, iv by HPLC method; assay type: ADME, organism-based; conditions: in vivo
In short: (§1)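 Male Sprague-Dawley rats, 180–220 g, n = 3 per group. Dosed iv at 5 mg/kg or ip at 20 mg/kg in ethanol/EL/saline (1:1:18). Plasma sampled at 0, 0.083, 0.167, 0.25, 0.5, 1, 2, 4, 8, 12 and 24 h and centrifuged 12000 rpm for 10 min. Plasma drug measured by HPLC; parameters by PK modelling; mean ± SD.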

[11] = Mean residence time in Sprague-Dawley rat at 5 mg/kg, iv by HPLC method; assay type: ADME, organism-based; conditions: in vivo; in short: as §1
[12] = Clearance in Sprague-Dawley rat at 5 mg/kg, iv by HPLC method; assay type: ADME, organism-based; conditions: in vivo; in short: as §1
[13] = AUC in Sprague-Dawley rat at 20 mg/kg, ip by HPLC method; assay type: ADME, organism-based; conditions: in vivo; in short: as §1
MCF7 [14] = assay: Antitumor activity against human MCF7 cells xenografted in Balb/c nude mouse assessed as reduction in tumor growth at 10 mg/kg, ip administered three times a week for three weeks starting from day 7 after tumor cell inoculation; assay type: functional, organism-based
In short: (§2)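 […] BALB/c-nu mice, 10 weeks old. 1×10^7 MCF-7 cells injected into the left fourth mammary fat pad; dosing began at about 50 mm3 tumour volume (day 7), n = 5 per group. Dosed ip at 10 mg/kg in ethanol/EL/saline 1:1:18, three times weekly for three weeks. Tumour volume by calipers = length × width² × 0.5; tumour weight and body weight recorded.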

Mus musculus = assay: Toxicity in Balb/c nude mouse xenografted with human MCF7 cells assessed as effect on body weight at 10 mg/kg, ip administered three times a week for three weeks starting from day 7 after tumor cell inoculation; assay type: organism-based; conditions: in vivo; in short: as §2
MCF7 [15] = assay: Antitumor activity against human MCF7 cells xenografted in Balb/c nude mouse assessed as increase in p21 expression at 10 mg/kg, ip administered three times a week for three weeks starting from day 7 after tumor cell inoculation by immunohistochemical analysis; assay type: functional, organism-based

Row | IC50 (BXPC-3) | IC50 (MCF7 [1]) | IC50 (PC-3) | IC50 (Vitamin D3 receptor) | solubility [9] | AUC [10] | MRT [11] | clearance [12] | AUC [13] | SMILES | Activity (MCF7 [2]) | Activity (MCF7 [3]) | Activity (MCF7 [4]) | Activity (MCF7 [5]) | Activity (MCF7 [6]) | Activity (MCF7 [7]) | Activity (MCF7 [8]) | Activity (MCF7 [14]) | Activity (Mus musculus) | Activity (MCF7 [15])
1 | 5.13 µM | 5.16 µM | 4.01 µM | 0.0891 µM | 74.6 µg/mL (≈ 157 µM) | 11800 ng·h/mL | 8.08 h | 7 mL/min | 20400 ng·h/mL | CCN(CC)CCNC(=O)c1ccc(C(CC)(CC)c2ccc(OCSC)c(C)c2)n1CC | 27.95% | 16.01% | 32.42% | 3.65% | 1.67% | 0.51% | Active | Active | Non-Toxic | Active
2 | 4.69 µM | 2.03 µM | 6.08 µM | 0.125 µM | 85.3 µg/mL (≈ 150 µM) | 7470 ng·h/mL | 9.72 h | 11.2 mL/min | 12000 ng·h/mL | CCN(CC)CCNC(=O)c1cc(C(CC)(CC)c2ccc(OCS(=O)(=O)c3ccccc3)c(C)c2)cn1CC | 29.66% | 19.02% | 26.36% | 3.37% | 1.57% | 0.25% | Active | Active | Non-Toxic | Active
